Measured values collected from several papers.
Lines come from different studies, so protocols differ.
Cell line: A549
Read-out: cell growth or viability

SMILES | technique | time | notes | IC50
Cc1nc(Nc2ccc3c(c2)C(C)(C)C(=O)N3)c2ccccc2n1 | MTT |  |  | 3.21 µM
CNC(=O)c1cc(Oc2ccc(NC(=O)Nc3ccc(Cl)c(C(F)(F)F)c3)cc2)ccn1 | MTT | 72 h |  | 5.58 µM
Cc1nc(Nc2ccc3c(c2)/C(=C/c2ccccc2)C(=O)N3Cc2ccccc2)c2ccccc2n1 | MTT |  |  | 44.7 µM
C=CC(=O)Nc1cc(Nc2nccc(-c3cn(C)c4ccccc34)n2)c(OC)cc1N(C)CCN(C)C | MTT | 72 h |  | 28.2 µM
O=C(O)c1ccc2c(c1)nc(Nc1cccc(Cl)c1)c1ccncc12 | crystal violet | 48 h |  | 10.5 µM
CN(C)C/C=C/C(=O)Nc1cc2c(Nc3ccc(F)c(Cl)c3)ncnc2cc1O[C@H]1CCOC1 | MTT | 72 h |  | 48.5 µM
COc1cccc2c1C(=O)c1c(O)c3c(c(O)c1C2=O)C[C@@](O)(C(=O)CO)C[C@@H]3O[C@H]1C[C@H](N)[C@H](O)[C@H](C)O1 | MTT | 72 h |  | 2.7 µM
C[C@H](CCC(=O)O)[C@H]1CC[C@H]2[C@@H]3CC[C@@H]4C[C@H](O)CC[C@]4(C)[C@H]3CC[C@]12C | MTT | 72 h |  | 70 µM
O=C(C=Cc1ccccc1)Nc1cc(-c2ccnc(N3CCC(O)CC3)c2)ccn1 | MTT | 72 h |  | 0.085 µM
Cc1ncc(CN2CCc3ccccc3C2)c2cc(C(=O)c3ccc4c(c3)OCCO4)oc12 | MTT | 72 h |  | 28.2 µM
COc1cc2ncnc(Nc3ccc4c(c3)/C(=C/c3cccc(Cl)c3)C(=O)N4C)c2cc1OC | MTT |  |  | 9.19 µM
C=C(F)C(=O)N1CCN(c2nc(OC[C@@H]3CCCN3C)nc3c2CCN(c2cccc4cccc(Cl)c24)C3)C[C@@H]1CC#N | ATP luminescence |  | 3D culture | > 1 µM
Cc1ccc2c(-c3cc4c(CN5CCN(Cc6ccccn6)CC5)cnc(C)c4o3)cc(=O)oc2c1 | MTT | 72 h |  | 43.1 µM
Cc1nc(N(C)c2ccc3c(c2)/C(=C/c2ccccc2Cl)C(=O)N3C)c2ccccc2n1 | MTT |  |  | 7.68 µM
